An excerpt weighted towards active compounds, which were near 3.2% of everything screened.
MEKK3 PB1 HTS – MEKK3-MEK5 PB1 interaction, increase or decrease | bead-based flow cytometry, Alexa488-MEK5 binding to MEKK3; actives lie on both sides; 0 = blocked by unlabeled MEK5, 100 = vehicle | 290,000 tested, 1.4% active | binding response (% of control), % at 10 µM;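 active = binding response more than 3 SD above or below the average of its plate-row segment, actives on both sides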;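 note: Alexa488 bead fluorescence after subtracting the streptavidin-only scavenger bead signal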
MEKK2wt PB1 HTS – raises or lowers MEK5 binding to wildtype human MEKK2 PB1 domain | Q9Y2U5 | bead flow cytometry, Alexa488-MEK5 binding to MEKK2 WT; actives lie on both sides | binding response (% of control), % at 10 µM | 290,000 tested, 1.1% active | AID 1531; in the data active = binding response below about 67% or above about 130%
Apaf-1 inh – blocks human Apaf-1 apoptosome activity. 330,000 tested, 0.71% active. AID 489030. inhibition, % at 20 µM. reconstituted apoptosome caspase-3 activity, DEVD-Rh110 fluorescence. O14727; active = inhibition of at least 40% at 20 µM;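 note: plate controls were DMSO wells for no effect and DEVD-CHO caspase inhibitor wells for full effect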
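Material: reconstituted apoptosome with Apaf-1, cytochrome c, caspase-9, procaspase-3, dATP / Buffer or medium: pH 7.5 Hepes buffer with CHAPS, BSA, DTT / Also added: cytochrome c with DEVD-Rh110 / Schedule: compound with Apaf-1, dATP, procaspase-3 30 min, then 50 min reaction, room temperature / Technique: rhodamine 110 fluorescence at Ex 480/Em 540 nm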
UBC13 inh – blocks human UBC13 polyubiquitin chain formation. P61088. TR-FRET. inhibition, % at 20 µM. 330,000 tested, 0.47% active. AID 485273; in the data active = inhibition above about 45%, passing the limit was not always enough
MEKK2 mut-MEK5 – signal of MEK5 binding to mutant human MEKK2 PB1 domain; bead flow cytometry, Alexa488-MEK5 binding to MEKK2 mutant; percent response, % at 10 µM; 290,000 tested, 0.35% active; in the data active = percent response above about 24%, passing the limit was not always enough
Pemphigus Ab inh – blocks pemphigus antibody binding to human desmoglein-3 | P32926 | DSG3-coupled beads, scFv-anti-DSG3-GFP binding, flow cytometry; active compounds read low | binding (percent of control), % at 10 µM | 310,000 tested, 0.48% active;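 active = binding more than 3 SD below its plate's average and above zero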;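 note: hits lower antibody fragment binding to DSG3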
MEKK2wt confirm – raises or lowers MEK5 binding to wildtype human MEKK2, retest; shares compounds with MEKK3 PB1 HTS; bead flow cytometry, Alexa488-MEK5 binding to MEKK2 WT; actives lie on both sides; binding response (% of control), % at 10 µM; 5,900 tested, 2.4% active; AID 1892; in the data active = binding response below about 16% or above about 210%; inactive = in between
MEKK2mut-MEK5 – signal of MEK5 binding to mutant human MEKK2, retest; shares compounds with MEKK3 PB1 HTS; bead flow cytometry, Alexa488-MEK5 binding to MEKK2 mutant; percent response, % at 10 µM; 5,900 tested, 2% active; in the data active = percent response mostly above about 71%, no sharp cut-off; inactive = mostly below about 38%;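 note: higher means compound restores mutant binding toward wildtype level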
MEKK3 confirm – MEKK3-MEK5 PB1 inhibition, single concentration confirmation; binding response (% of control), % at 10 µM; shares compounds with MEKK3 PB1 HTS; AID 1894; 5,900 tested, 1.8% active; bead flow cytometry, Alexa488-MEK5 binding to MEKK3; active compounds read low;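 active = binding response below 72% of control, or above a set upper limit, though filed actives all read lower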;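 note: 100% = DMSO only wells and 0% = binding blocked by excess unlabeled MEK5; lower values mean stronger disruption of MEK5 binding to MEKK3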
An asterisk follows results filed as active; ? = inconclusive; . = no result given; [ ] = another dose, or the depositor's remark.

SMILES	MEKK3 PB1 HTS	MEKK2wt PB1 HTS	Apaf-1 inh	UBC13 inh	MEKK2 mut-MEK5	Pemphigus Ab inh	MEKK2wt confirm	MEKK2mut-MEK5	MEKK3 confirm
C=CCN1C(=O)/C(=C\C=C2\N(C)c3ccccc3C2(C)C)SC1=S	75*[inhibitor]	.	-2	-230	7	253	46	-29	75
CCOc1ccc(N(C)c2ccc(/C=C3/SC(=S)NC3=O)cc2)cc1	95	85	18	-176	-5	154	.	.	.
CCCc1c(C(=O)N/N=C/C2CC=CCC2)nnn1-c1nonc1N (stereo not drawn)	.	.	.	.	.	100	.	.	.
Cc1nc(C)n(CCNC(=O)c2ccco2)n1	103	105	-5	5	1	123	.	.	.
Cc1nn(CC(=O)OCCOc2ccc(Br)cc2)c(C)c1[N+](=O)[O-]	50*[inhibitor]	66	9	-2	-4	96	101	1	99
COC(=O)CC1C(=O)NCCN1C(=O)CSc1nnc(Nc2ccc(OC)cc2)s1 (stereo not drawn)	122*	109	6	-12	4	.	98	-10	99
C/C(Cn1nnc2ccccc21)=N\OC(=O)c1ccccc1C	138*	104	-5	6	1	120	106	6	106
CCC1CN(C(=O)N2CCC(C(=O)NCc3ccco3)CC2)c2cc(C)ccc2O1 (stereo not drawn)	103	101	1	-5	5	96	.	.	.
C/C=C1\COC(C(=O)NCc2ccccc2)(C(F)(F)F)C=C1C=C1CCCCC1 (stereo not drawn)	104	102	8	4	1	102	.	.	.
COC(=O)c1ccc(N2Cc3ccccc3/C2=N\C(=O)Nc2ccccc2)cc1	137*	104	6	17	0	102	101	6	105
CCN(CC)C(=S)Nc1ccc(OC(F)F)cc1	102	102	6	-17	1	.	.	.	.
Brc1ccc(N=C/C=C/C=C/Nc2ccc(Br)cc2)cc1	46*[inhibitor]	38*	-4	5	140*	112	48	-30	64*
CN(CC(=O)Nc1cccc(S(=O)(=O)NC2=NCCC2)c1)Cc1cccc(F)c1	.	.	0	1	.	102	.	.	.
NNc1nc2ccc(F)cc2s1	94	92	9	8	-2	92	.	.	.
COc1ccc(OC)c(CNC(=O)C(C)n2nc(C)c3c(C)n(-c4ccccc4)nc3c2=O)c1 (stereo not drawn)	103	105	3	4	3	99	.	.	.
Cc1cc2cc(CNC(=O)c3ccc4c(c3)OCO4)ccc2n1C	65*[inhibitor]	-11*	12	7	-19	93	102	4	101
CCC(c1nc2ccccc2c(=O)n1CCN1CCOCC1)N1C(=O)c2ccccc2C1=O (stereo not drawn)	82	90	6	3	-6	101	.	.	.
CCOCC(=O)Nc1nc2ccc(OC)cc2s1	81*[inhibitor]	89	7	0	-14	.	97	-3	96
Cn1c(=O)c2ncn(CC(=O)N/N=C/c3ccco3)c2n(C)c1=O	140*	108	-3	-13	0	86	110	2	101
CCN(CC)c1ccc2cc(-c3nnc(-c4ccccc4)o3)c(=O)oc2c1	89	60*[inhibitor]	23	9	-3	?	75	-14	94
CC(=O)Nc1ccc(OCC(=O)N2CCC(Cc3ccccc3)CC2)cc1	101	99	-14	21	8	117	.	.	.
CNC(=S)N1CCn2cccc2C1c1cc(OC)c(OC)c(OC)c1 (stereo not drawn)	57*[inhibitor]	81	-15	20	-3	109	96	-3	99

Compound activity (PubChem BioAssay)
